According to EPA's CvTdb concentration-time database:

Key:
Rat [1] = test: concentration in plasma after dosing; details: dosed: 2-Hydroxy-4-methoxybenzophenone, 100 mg/kg, oral, Female, F344
Mouse [2] = test: concentration in plasma after dosing; details: 0.25 h; dosed: 2-Hydroxy-4-methoxybenzophenone; 250 mg/kg; oral; Female; B6C3F1
Mouse [3] = test: concentration in plasma after dosing; details: 2.5 min; dosed: 2-Hydroxy-4-methoxybenzophenone; 250 mg/kg; oral; Male; B6C3F1
Mouse [4] = test: concentration in plasma after dosing; details: 2 h; dosed: 2-Hydroxy-4-methoxybenzophenone; 250 mg/kg; oral; Female; B6C3F1
Mouse [5] = test: concentration in plasma after dosing; details: 0.25 h; dosed: 2-Hydroxy-4-methoxybenzophenone; 500 mg/kg; oral; Female; B6C3F1
Rat [6] = test: concentration in plasma after dosing; details: 3 h; dosed: Primidone; 80 mg/kg; oral; Female; F344
Rat [7] = test: concentration in plasma after dosing; details: 0.5 h; dosed: Primidone; 130 mg/kg; oral; Female; F344
Rat [8] = test: concentration in plasma after dosing; details: 6 h; dosed: Primidone; 130 mg/kg; oral; Female; F344
Rat [9] = test: concentration in plasma after dosing; details: 1.5 h; dosed: Primidone; 80 mg/kg; oral; Male; F344
Mouse [10] = test: concentration in plasma after dosing; details: dosed: 2,4-Dichlorophenoxyacetic acid, 5.2 mg/kg, oral, Male, B6C3F1
Hamster = test: concentration in plasma after dosing; details: dosed: 2,4-Dichlorophenoxyacetic acid, 8.0 mg/kg, oral, Male, Syrian Golden
In short: (§1)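 Sampling and analytical methods are those of each source and frequently went unreported. The concentration-versus-time and amount-versus-time points were compiled from published in vivo toxicokinetic studies and two structured collections. Most were digitised from plot screenshots with WebPlotDigitizer, with others copied from tables, in the reported units.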

Rat [11] = test: concentration in brain after dosing; details: 1.5 h; dosed: alpha-Thujone; 25 mg/kg; oral; Male; Harlan Sprague Dawley
Rat [12] = test: concentration in brain after dosing; details: 0.5 h; dosed: alpha-Thujone; 25 mg/kg; oral; Female; Harlan Sprague Dawley
Rat [13] = test: concentration in brain after dosing; details: 6 h; dosed: alpha-Thujone; 25 mg/kg; oral; Male; Harlan Sprague Dawley
Rat [14] = test: concentration in brain after dosing; details: 0.5 h; dosed: alpha-Thujone; 50 mg/kg; oral; Female; Harlan Sprague Dawley
Rat [15] = test: concentration in plasma after dosing; details: 12 h; dosed: alpha-Thujone; 25 mg/kg; oral; Male; Harlan Sprague Dawley
Rat [16] = test: concentration in plasma after dosing; details: 6 h; dosed: alpha-Thujone; 50 mg/kg; oral; Female; Harlan Sprague Dawley
Rat [17] = test: concentration in plasma after dosing; details: 5 min; dosed: alpha-Thujone; 25 mg/kg; oral; Male; Harlan Sprague Dawley
Rat [18] = test: concentration in liver after dosing; details: dosed: Perfluorohexane-1-sulphonic acid – potassium salt, 16 mg/kg, oral
Rat [19] = test: concentration in liver after dosing; details: 24 h; dosed: Perfluorohexane-1-sulphonic acid – potassium salt; 16 mg/kg; oral; Female; Harlan Sprague Dawley
Rat [20] = test: concentration in brain after dosing; details: 12 h; dosed: Perfluorohexane-1-sulphonic acid – potassium salt; 16 mg/kg; oral; Female; F344
Rat [21] = test: concentration in liver after dosing; details: 3 h; dosed: Perfluorohexane-1-sulphonic acid – potassium salt; 16 mg/kg; oral; Female; Harlan Sprague Dawley
Rat [22] = test: concentration in kidney after dosing; details: 528 h; dosed: Perfluorohexane-1-sulphonic acid – potassium salt; 16 mg/kg; oral; Female; F344
Rat [23] = test: concentration in plasma after dosing; details: dosed: Perfluorohexane-1-sulphonic acid – potassium salt, 4 mg/kg, oral, Male, F344
Rat [24] = test: concentration in plasma after dosing; details: 2 h; dosed: Pyridine; 10 mg/kg; iv; Male; F344
Rat [25] = test: concentration in plasma after dosing; details: dosed: Pyridine, 5 mg/kg, oral, Male, F344
Rat [26] = test: concentration in plasma after dosing; details: dosed: Pyridine, 5 mg/kg, oral, Male, F344; remark: listed apart in the source
Rat [27] = test: concentration in plasma after dosing; details: 20 h; dosed: Pyridine; 25 mg/kg; oral; Male; F344
human = test: concentration in blood after dosing; negative times count back from the end of exposure; details: dosed: trichloroethylene, 100 ppm, inhalation, duration: 6 hr, female
In short: as §1

O=C(c1ccccc1)c1ccc(O)cc1O [2,4-Dihydroxybenzophenone]
Rat [1]
Details	concentration in plasma [ng/mL]
0.25 h	123
4 h	77.4

Details	concentration in plasma [ng/mL]
Mouse [2]	1050
Mouse [3]	92.3
Mouse [4]	190
Mouse [5]	2690

CCC1(c2ccccc2)C(=O)NCNC1=O [Primidone]
Details	concentration in plasma [ng/mL]
Rat [6]	59300
Rat [7]	24000
Rat [8]	58400
Rat [9]	35000

O=C(O)COc1ccc(Cl)cc1Cl [2,4-Dichlorophenoxyacetic acid]
concentration in plasma [ng/mL]
Details	0.25 h	0.5 h	1 h	2 h	2.5 min	3 h	4 h	5 min	6 h
Hamster	4060	1230	1030	511	2380	–	–	9420	–
Mouse [10]	12300	19700	–	9630	–	13400	13300	6510	4310

CC(C)[C@]12CC(=O)[C@H](C)[C@H]1C2 [alpha-Thujone]
Details	concentration in brain [ng/g]	concentration in plasma [ng/mL]
Rat [11]	525	–
Rat [12]	987	–
Rat [13]	84.6	–
Rat [14]	865	–
Rat [15]	–	20.5
Rat [16]	–	169
Rat [17]	–	570

O=S(=O)([O-])C(F)(F)C(F)(F)C(F)(F)C(F)(F)C(F)(F)C(F)(F)F.[K+] [Perfluorohexane-1-sulphonic acid – potassium salt]
concentration in liver [ng/g], Rat [18]
Details	3 h	6 h	12 h	24 h	48 h	96 h	192 h	528 h	1200 h
Female, F344	67800	62400	68600	58000	–	–	47000	27600	–
Female, Harlan Sprague Dawley	49500	49000	33300	26100	14000	6030	1460	–	–
Male, Harlan Sprague Dawley	–	–	–	–	–	–	–	–	14800

Details	concentration in brain [ng/g]	concentration in kidney [ng/g]	concentration in liver [ng/g]
Rat [19]	–	–	29500
Rat [20]	1770	–	–
Rat [21]	–	–	54100
Rat [22]	–	8530	–

Rat [23]
Details	concentration in plasma [ng/mL]
1 h	23200
24 h	28900
864 h	9040

c1ccncc1 [Pyridine]
Details	concentration in plasma [ng/mL]
Rat [24]	320
Rat [27]	143

concentration in plasma [ng/mL]
Details	Rat [25]	Rat [26]
0.5 h	3090	3170
6 h	1000	1620

OCC(Cl)(Cl)Cl [trichloroethanol]
human
Details	concentration in blood [ng/mL]
0 h	7540
18 h	3770
24 h	7410
42 h	2960
48 h	6640
66 h	2540
72 h	6900
90 h	3410
96 h	6090

Details	concentration in blood [ng/mL]
human, -6 h, during exposure	222
